From PubChem BioAssay
KCNK3 block – human KCNK3 channel inhibition, primary screen; AID 602410; B-score at 10 µM; CHO-KCNK3 thallium flux, FluxOR fluorescence; active compounds read low; O14649; 0.84% of 340,000 active;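 active means B-score under library mean minus 4 SD, starting fluorescence ratio at most library mean plus 5 SD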;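 further: more negative B-score means stronger inhibition of thallium flux through KCNK3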
KCNQ1 pot – potentiates or activates the human KCNQ1 potassium channel; P51787; CHO-K1 KCNQ1, thallium flux FluxOR fluorescence; active compounds read high; B-score at 10 µM; 0.35% of 310,000 active; AID 2648;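 active means fluorescence ratio B-score, a plate-corrected score, at least three library SD, with initial intensity B-score within 5 SD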
Target sequence (P51787 whole entry, looked up): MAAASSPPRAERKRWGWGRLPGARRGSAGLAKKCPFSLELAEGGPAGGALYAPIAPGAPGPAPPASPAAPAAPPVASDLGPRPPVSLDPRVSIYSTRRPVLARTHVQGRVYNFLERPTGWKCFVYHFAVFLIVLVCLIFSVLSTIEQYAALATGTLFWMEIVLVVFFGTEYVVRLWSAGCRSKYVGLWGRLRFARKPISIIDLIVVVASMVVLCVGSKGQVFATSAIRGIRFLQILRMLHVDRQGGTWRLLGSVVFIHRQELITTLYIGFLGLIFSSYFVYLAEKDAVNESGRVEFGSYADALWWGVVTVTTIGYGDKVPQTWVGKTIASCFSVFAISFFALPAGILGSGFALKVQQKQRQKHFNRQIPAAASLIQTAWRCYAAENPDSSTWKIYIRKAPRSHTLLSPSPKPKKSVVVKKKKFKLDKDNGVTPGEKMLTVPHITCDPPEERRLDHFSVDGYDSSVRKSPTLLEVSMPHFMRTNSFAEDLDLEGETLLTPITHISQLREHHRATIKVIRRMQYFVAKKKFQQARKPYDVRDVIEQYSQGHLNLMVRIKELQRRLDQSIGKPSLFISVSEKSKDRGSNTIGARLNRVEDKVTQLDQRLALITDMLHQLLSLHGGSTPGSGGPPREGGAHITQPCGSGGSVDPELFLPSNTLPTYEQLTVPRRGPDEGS
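System: Stable KCNQ1 CHO-K1 line | Incubation: 90 min dye loading and 20 min compound exposure, both at room temperature | Measure: Ratio B score | Medium: Assay buffer for compound exposure, DMSO matched across wells | Compound dosing: Single-concentration screen | Probe or stimulus: K+/Tl+ depolarizing stimulus | Measured by: Kinetic FluxOR fluorescence, 10 s baseline plus 110 s post-stimulus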
KCNK9 block – inhibitors of human KCNK9 two-pore domain potassium channel | Q9NPC2 | HEK293 KCNK9, FluxOR thallium flux fluorescence; active compounds read low | B-score at 10 µM | 1.2% of 310,000 active | AID 488922;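 active means ratio B-score over 3 SD below the library mean, with starting fluorescence within 5 SD of its mean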;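 further: negative B-score means less thallium flux so channel inhibition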
hERG protect – hERG (human) protection from proarrhythmic block | AID 1511 | activation (rescue from dofetilide block), less the hit threshold, % at 10 µM | Q12809 | 0.51% of 310,000 active | CHO-hERG, FluxOR thallium flux, dofetilide IC70 present;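 active means activation above the mean of controls blocked by dofetilide plus 5 SD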;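 further: thallium influx through hERG after potassium depolarization seen as dye fluorescence rise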
KCNQ1 block – inhibitors of human KCNQ1 potassium channel; P51787; CHO-K1 KCNQ1, FluxOR thallium flux fluorescence; active compounds read high; B-score at 10 µM; 1.3% of 310,000 active;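 active means compounds whose thallium flux B-score, printed positive for inhibition, exceeds three library SD while starting fluorescence stays within three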;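 further: channel opened by potassium depolarization with thallium stimulus after 20 min compound exposure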
Kir21 inh – Kir2.1 (mouse) channel inhibition; B-score at 10 µM; HEK293-Kir2.1, FluxOR thallium flux fluorescence; active compounds read low; 0.85% of 310,000 active; P35561;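 active means fluorescence ratio B-score at or below minus 3 SD of library scores, with starting-brightness B-score within 2 SD, cut at about -4.2 in these data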;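 further: channel flux triggered by added potassium and thallium sulfate stimulus; B-score of peak minus minimum fluorescence over baseline after thallium stimulus; more negative B-score means stronger Kir2.1 block with less thallium influx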
KCNK3 confirm – confirmation of human KCNK3 two-pore domain potassium channel inhibitors; 99% of 2,400 active; AID 651638; ratio percent of control, % at 10 µM; shares compounds with KCNK3 block; CHO-KCNK3 thallium flux, FluxOR fluorescence; 0% buffer, 100% carvedilol maximal block;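 active means ratio percent of control, averaged over triplicates, above buffer control mean plus 5 SD, cut at about 64% in these data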;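 further: ratio is the fluorescence rise from min to max over baseline after thallium stimulus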
KCNK3 noninduced – counter-screen for KCNK3 inhibitors: effect in non-induced cells. shares compounds with KCNK3 block. non-induced KCNK3 parental cells, FluxOR thallium flux; active compounds read low. thallium flux ratio (lower = more inhibition) at 10 µM. 40% of 2,400 active. AID 651747;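 active means thallium flux ratio, averaged over three wells, more than 5 SD below the buffer control mean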;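 further: host cells are CHO cells without KCNK3 induction; ratio is peak minus trough fluorescence over baseline then normalized to buffer controls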
Active calls of the source: *; i = inactive; . = no result shown. This is a sample that favours compounds with a hit; in the whole collection about 3.7% have one here.

SMILES	KCNK3 block	KCNQ1 pot	KCNK9 block	hERG protect	KCNQ1 block	Kir21 inh	KCNK3 confirm	KCNK3 noninduced
CN(CC(=O)Nc1ccc(F)cc1)C(=O)C1CC(=O)N(Cc2ccccc2)C1 (stereo not given)	i	i	i	-14	i	-1.3	.	.
CCN(CC)CC(O)CNc1ccnc2c(Cl)ccc(Cl)c12 (stereo not given)	i	.	.	.	.	.	.	.
CN1CCN(C(=S)c2cn(Cc3ccc(F)cc3)c3ccccc23)CC1	i	i	i	-11	i	0.12	.	.
CCc1cc(C(=O)Nc2cc(S(=O)(=O)N(CC)CC)ccc2N2CCN(C)CC2)sc1C	i	i	i	-14	i	0.6	.	.
O=C(NCCc1csc(-c2ccc(C(F)(F)F)cc2)n1)c1cccs1	i	i	i	-14	i	-0.07	.	.
Cc1ccc(/C=C/c2nnc(-c3cccs3)o2)cc1	-8.8*	i	i	-14	i	0.39	84*	i
CCOP(=O)(OCC)c1nc(-c2cccc3ccccc23)oc1NCc1ccc(OC)cc1	-11*	i	i	-23	i	0.78	107*	0.16*
Cc1ccc2cc(CN(Cc3ccccc3)Cc3nnnn3C3CCCC3)c(=O)[nH]c2c1	-10*	i	i	-6	i	0.2	103*	0.15*
COC(=O)CSc1nc(Cc2ccccc2)nc2ccccc12	-8.7*	i	i	-29	i	-2.8	119*	i
O=C(CSc1ccc(Cl)cc1)N1CCC(c2nc3ccccc3s2)CC1	-8.8*	i	i	-14	i	0.26	127*	0.16*
O=C(Nc1ccccc1N1CCOCC1)c1cccc(NS(=O)(=O)c2ccc(F)c(F)c2)c1	-8.7*	i	i	-10	i	-1.2	94*	0.16*
O=C1c2cccc3cccc(c23)C(=O)N1CCc1ccccc1	-9.6*	i	i	-3	i	0.49	118*	i
OC1(c2cccc(C(F)(F)F)c2)CCN(c2ncnc3c2[nH]c2ccc(F)cc23)CC1	-12*	.	.	.	.	.	132*	i
Nc1ncnc2c1c(-c1ccc(Oc3ccccc3)cc1)cn2C1CCCC1	-12*	.	.	.	.	.	115*	i
COc1cc(CNC(=O)C2CCC(=O)N(C3CCCCCC3)C2)cc(OC)c1 (stereo not given)	i	i	i	-7	i	1.4	.	.
CC[C@@]12C(=O)N(c3cccc(Cl)c3)C(=O)N1[C@H](c1ccc(Br)cc1)[C@@H]1C(=O)N(C(C)(C)C)C(=O)[C@@H]12	i	i	i	-2	i	0.13	.	.
COc1ccc(/C=C2\SC(=S)NC2=O)cc1OS(=O)(=O)c1ccc(NC(C)=O)cc1	-10*	i	i	-26	13*	0.57	124*	i
Cc1cccc2cc(CN(Cc3ccco3)C(=O)c3ccncc3)c(=O)[nH]c12	-22*	i	i	-16	i	2.2	63*	i
Cc1ccc(CCNS(=O)(=O)c2ccc(C)cc2)cc1	i	i	i	-8	i	0.03	.	.
O=C(O)c1cc(S(=O)(=O)N2CCN(S(=O)(=O)c3ccc4ccccc4c3)CC2)ccc1Br	i	.	.	.	.	.	.	.
O=[N+]([O-])c1ccccc1/C=N\N1CCN(Cc2ccccc2Cl)CC1	-8.9*	i	i	-8	i	-1.3	99*	i
c1ccc(-c2nc(N3CCCCCC3)nc(-n3ccnc3)n2)cc1	-10*	i	-7*	-11	i	0.73	122*	i
Cc1onc(-c2ccccc2)c1C(=O)Nc1nc(-c2cc(F)ccc2F)cs1	i	i	i	-19	i	-0.85	.	.
Cc1noc(C)c1COc1ccccc1C(=O)NCc1ccccc1Cl	-8.8*	i	i	-12	i	-2.9	105*	i
CC(C)(C)c1cc(C(=O)NNc2cc(C(F)(F)F)ccc2Cl)n(Cc2ccccc2)n1	-19*	i	i	-10	8*	1.9	139*	0.13*
SMILES	KCNK3 block	KCNQ1 pot	KCNK9 block	hERG protect	KCNQ1 block	Kir21 inh	KCNK3 confirm	KCNK3 noninduced
CCc1nc(N2CCN(C(=S)NCCCOC)CC2)c2c3c(sc2n1)CCCC3	-8.9*	i	i	-14	i	-0.75	95*	0.15*
O=C(c1ccc(Cl)cc1)C1CCCN(C(=O)c2csnn2)C1 (stereo not given)	i	i	i	-4	i	0	.	.
COC(C[C@@H]1O[C@H]1C(=O)COCc1ccccc1)OC	i	i	i	-1	i	0.33	.	.
COC(=O)C(C)Sc1nc2ccsc2c(=O)n1Cc1ccccc1 (stereo not given)	-9.4*	i	i	-14	i	-0.24	94*	i
Cc1c(S(=O)(=O)NC2CCCCCC2)c(=O)n(C)c(=O)n1C	i	i	i	-13	i	-0.88	.	.
Cc1cc(C(=O)N2CCCC(C(=O)c3ccc(Cl)cc3C)C2)no1 (stereo not given)	i	i	i	-10	i	0	.	.
COc1ccc(Cl)cc1S(=O)(=O)N1CCN(Cc2ccc3c(c2)OCO3)CC1	i	i	i	-14	i	-0.39	.	.
CC(=O)Nc1ccc(S(=O)(=O)NCC2CCC(C(=O)N3CCCCC3)CC2)cc1 (stereo not given)	i	i	i	-7	i	-0.08	.	.
COc1cc(CN(C)Cc2cc(=O)oc3cc(C)c(Cl)cc23)ccc1OC(F)F	-10*	i	i	-8	i	-0.06	106*	i
CCC(C(=O)OCc1csc(CC(=O)Nc2ccccc2C)n1)c1ccccc1 (stereo not given)	i	.	.	.	.	.	.	.
CCN(Cc1ccccc1)C(=O)c1cc2c(=O)oc3ccc(C)cc3c2s1	-8.9*	i	i	-20	6*	-0.16	111*	0.12*
Cc1ccc(/C=N/NC(=O)c2ccccc2OCc2ccc(F)cc2)o1	i	i	i	-6	i	2.2	.	.
CCN(CC)C(=O)[C@H]1C[C@H](CC(=O)NC(C)(C)C)C(=O)N2CCc3c([nH]c4ccc(Cl)cc34)[C@]12C	i	.	.	.	.	.	.	.
Cc1ccc2c(CN(C)Cc3cccc(Cl)c3)cc(=O)oc2c1C	-8.7*	i	i	-8	i	0.04	126*	i
COc1ccccc1/C=N/NC(=O)CSc1ccc2ccccc2n1	-11*	i	i	-7	i	0.28	114*	i
